Laboratory results as given in ChEMBL document CHEMBL1132412, “Antagonists of the platelet P2T receptor: a novel approach to antithrombotic therapy” (J Med Chem, 1999).

How the values were obtained:
[1] = Platelet P2T receptor antagonist activity in human platelet assay; format: functional
Summary of the method: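 Human washed platelets in modified Tyrode buffer, stimulated to aggregate with ADP; aggregation followed turbidimetrically. Inhibition measured across a concentration range, pIC50 calculated from the concentration-response. Mean of four determinations (nine for one compound).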

Rattus norvegicus = species on record: Rattus norvegicus; test: Recovery of ADP-induced platelet aggregation 20 minutes post dose. mean of four determinations and spread of results; format: functional
Summary of the method: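 Anesthetized rat; ADP-induced platelet aggregation measured 20 min after dosing to gauge recovery of aggregation (functional kinetics). Mean of four determinations, with spread of results.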

Structure (SMILES) | Log IC50 [1] | Recovery of ADP-induced platelet aggregation (Rattus norvegicus) [%]
Nc1ncnc2c1ncn2[C@@H]1O[C@H](COP(=O)(O)OP(=O)(O)C(Cl)(Cl)P(=O)(O)O)[C@@H](O)[C@H]1O | -3.5 | 
CCSc1nc(N)c2ncn([C@@H]3O[C@H](COP(=O)(O)OP(=O)(O)C(Cl)(Cl)P(=O)(O)O)[C@@H](O)[C@H]3O)c2n1 | -6.53 | 
Nc1ncnc2c1ncn2[C@@H]1O[C@H](COP(=O)(O)OP(=O)(O)C(F)(F)P(=O)(O)O)[C@@H](O)[C@H]1O | -3.5 | 
CCCSc1nc(N)c2ncn([C@@H]3O[C@H](COP(=O)(O)OP(=O)(O)C(F)(F)P(=O)(O)O)[C@@H](O)[C@H]3O)c2n1 | -8.16 | 
CCCSc1nc(NCC(F)(F)F)c2ncn([C@@H]3O[C@H](COP(=O)(O)OP(=O)(O)C(Cl)(Cl)P(=O)(O)O)[C@@H](O)[C@H]3O)c2n1 | -9.48 | 10
CCCSc1nc(NCCSC)c2ncn([C@@H]3O[C@H](COP(=O)(O)OP(=O)(O)C(Cl)(Cl)P(=O)(O)O)[C@@H](O)[C@H]3O)c2n1 | -9.42 | 33
COCCNc1nc(SCCC(F)(F)F)nc2c1ncn2[C@@H]1O[C@H](COP(=O)(O)OP(=O)(O)C(Cl)(Cl)P(=O)(O)O)[C@@H](O)[C@H]1O | -8.02 | 64
O=P(O)(OC[C@H]1O[C@@H](n2cnc3c(NCC(F)(F)F)nc(SCCC(F)(F)F)nc32)[C@H](O)[C@@H]1O)OP(=O)(O)C(Cl)(Cl)P(=O)(O)O | -9.14 | 6
Nc1nc(SCCC(F)(F)F)nc2c1ncn2[C@@H]1O[C@H](COP(=O)(O)OP(=O)(O)C(Cl)(Cl)P(=O)(O)O)[C@@H](O)[C@H]1O | -8.87 | 
CCCSc1nc(NCCOC)c2ncn([C@@H]3O[C@H](COP(=O)(O)OP(=O)(O)C(Cl)(Cl)P(=O)(O)O)[C@@H](O)[C@H]3O)c2n1 | -7.81 | 48
CCCSc1nc(N)c2ncn([C@@H]3O[C@H](COP(=O)(O)OP(=O)(O)C(Cl)(Cl)P(=O)(O)O)[C@@H](O)[C@H]3O)c2n1 | -8.6 | 93
CSCCNc1nc(SCCC(F)(F)F)nc2c1ncn2[C@@H]1O[C@H](COP(=O)(O)OP(=O)(O)C(Cl)(Cl)P(=O)(O)O)[C@@H](O)[C@H]1O [CANGRELOR] | -9.35 | 79
